pIC50: −log10 of the molar value.
Experiments:
A549 = experiment: Antiproliferative activity against human A549 cells after 72 hrs by CCK-8 assay; type: functional, cell-based; settings: A549, 72 h
How it was run: (§1)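 Cells seeded at 5 × 10³/well; A549, MCF7 and SH-SY5Y grown in DMEM, CNE and L-02 in RPMI-1640 (10% FBS, pen/strep, 37 °C, 5% CO₂). Compounds in DMSO, diluted in medium; 72 h exposure versus DMSO vehicle. CCK-8 absorbance read at 450 nm; viability taken as treated/control absorbance, IC₅₀ from curve fit. Triplicate wells, three independent experiments.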

MCF7 = experiment: Antiproliferative activity against human MCF7 cells after 72 hrs by CCK-8 assay; type: functional, cell-based; settings: MCF7, 72 h; how it was run: as §1
SH-SY5Y = experiment: Antiproliferative activity against human SH-SY5Y cells after 72 hrs by CCK-8 assay; type: functional, cell-based; how it was run: as §1
CNE = experiment: Antiproliferative activity against human CNE cells after 72 hrs by CCK-8 assay; type: functional, cell-based; how it was run: as §1
L02 = experiment: Antiproliferative activity against human L02 cells after 72 hrs by CCK-8 assay; type: cell-based; settings: L02, 72 h; how it was run: as §1

| Compound | pIC50 (A549) | pIC50 (MCF7) | pIC50 (SH-SY5Y) | pIC50 (CNE) | pIC50 (L02) |
| --- | --- | --- | --- | --- | --- |
| Fc1cnc2nc1Nc1cc(cc(C(F)(F)F)c1)Nc1ncc(F)c(n1)Nc1cc(cc(C(F)(F)F)c1)N2 | < 4.30 | < 4.30 | < 4.30 | < 4.30 | < 4.30 |
| COc1cccc2c1C(=O)c1c(O)c3c(c(O)c1C2=O)C[C@@](O)(C(=O)CO)C[C@@H]3O[C@H]1C[C@H](N)[C@H](O)[C@H](C)O1 [DOXORUBICIN] | 6.20 | 6.32 | 6.05 | 6.66 | 6.06 |
| Fc1cnc2nc1Nc1cc(cc(C(F)(F)F)c1)Nc1ncc(Cl)c(n1)Nc1cc(cc(C(F)(F)F)c1)N2 | < 4.30 | < 4.30 | < 4.30 | < 4.30 | < 4.30 |
| Cc1cnc2nc1Nc1cccc(c1)Nc1ncc(C)c(n1)Nc1cccc(c1)N2 | 5.13 | 4.73 | 4.76 | 4.63 | 5.00 |
| COc1cnc2nc1Nc1cc(cc(N3CCCC3)c1)Nc1ncc(OC)c(n1)Nc1cc(cc(N3CCCC3)c1)N2 | 5.80 | 5.84 | 5.69 | 4.45 | 4.80 |
| CC(C)S(=O)(=O)c1ccc2cc1Nc1ncc(Cl)c(n1)Nc1ccc(S(=O)(=O)C(C)C)c(c1)Nc1ncc(Cl)c(n1)N2 | < 4.30 | < 4.30 | < 4.30 | < 4.30 | < 4.30 |
| Fc1cnc2nc1Nc1cccc(c1)Nc1ncc(F)c(n1)Nc1cccc(c1)N2 | < 4.30 | < 4.30 | < 4.30 | < 4.30 | < 4.30 |
| Cc1cnc2nc1Nc1cc(cc(N3CCOCC3)c1)Nc1ncc(C)c(n1)Nc1cc(cc(N3CCOCC3)c1)N2 | < 4.30 | < 4.30 | < 4.30 | < 4.30 | < 4.30 |
| COc1cnc2nc1Nc1cc(cc(N3CCOCC3)c1)Nc1ncc(OC)c(n1)Nc1cc(cc(N3CCOCC3)c1)N2 | < 4.30 | < 4.30 | < 4.30 | < 4.30 | < 4.30 |
| c1cc2nc(n1)Nc1cc(cc(N3CCOCC3)c1)Nc1ccnc(n1)Nc1cc(cc(N3CCOCC3)c1)N2 | < 4.30 | < 4.30 | < 4.30 | < 4.30 | < 4.30 |
| Clc1cnc2nc1Nc1cccc(c1)Nc1ncc(Cl)c(n1)Nc1cccc(c1)N2 | < 4.30 | < 4.30 | < 4.30 | < 4.30 | < 4.30 |

From ChEMBL document CHEMBL4152192, “Synthesis and anticancer activity evaluation of novel azacalix[2]arene[2]pyrimidines” (Eur J Med Chem, 2018)
